Data set [1] in a line: Metabolic stability in mouse plasma at 1.85 MBq after 60 mins by HPLC analysis. The class given is ADME, cell-free. The following applies: read-out: Stability. The method in brief: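 Purified tracer (1.85 MBq) was incubated with 100 μL mouse plasma at 37 °C for 2, 10, 30 and 60 min. Read-out was the percentage of activity remaining as intact tracer.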
The test system of data set [2] is Liver. Put plainly: Drug uptake in ICR mouse liver at 370 kBq/100 ul, iv at 2 mins by gamma-counting analysis. Type of data set: ADME, organism-based. The following applies: in vivo. The method in brief:
(§1)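 Male ICR mice (5 weeks, about 20 g) got 18F tracer in saline (370 KBq per 100 μL) via tail vein; n = 5 per time point, killed at 2, 10, 30, 60 min. Organs weighed and γ-counted; percent dose per gram wet tissue from comparison with diluted injectate aliquots.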

In data set [3] the test system is Bone. Briefly: Drug uptake in ICR mouse bone at 370 kBq/100 ul, iv at 30 mins by gamma-counting analysis. The class given is ADME, organism-based, Bone element. The following applies: in vivo, 0.5 h. The method in brief:
as §1

The test system of data set [4] is Brain. Briefly: Drug uptake in wild type C57BL6 mouse brain at 19.2 MBq, iv after 30 mins by autoradiographic analysis. Type of data set: ADME, organism-based. The following applies: in vivo, 0.5 h.
Data set [5] concerns Liver. Put plainly: Drug uptake in ICR mouse liver at 370 kBq/100 ul, iv at 30 mins by gamma-counting analysis. The following applies: in vivo, 0.5 h. The class given is ADME, organism-based. The method in brief: as §1
Data set [6] has as its system Lung. Briefly: Drug uptake in ICR mouse lung at 370 kBq/100 ul, iv at 10 mins by gamma-counting analysis. The following applies: in vivo. Type of data set: ADME, organism-based. The method in brief: as §1
Data set [7] relates to Heart. Briefly: Drug uptake in ICR mouse heart at 370 kBq/100 ul, iv at 60 mins by gamma-counting analysis. Type of data set: ADME, organism-based. The following applies: in vivo, 1 h. The method in brief:
as §1

In data set [8] the test system is Bone. Put plainly: Drug uptake in ICR mouse bone at 370 kBq/100 ul, iv at 10 mins by gamma-counting analysis. Type of data set: ADME, organism-based, Bone element. The following applies: in vivo. The method in brief: as §1
Data set [9] deals with Bone. Put plainly: Drug uptake in ICR mouse bone at 370 kBq/100 ul, iv at 2 mins by gamma-counting analysis. The class given is ADME, organism-based, Bone element. The following applies: in vivo. Put shortly:
as §1

In data set [10] the test system is Brain. Put plainly: Drug uptake in wild type C57BL6 mouse brain at 370 KBq/100 ul after 1 hr by autoradiographic analysis. The following applies: in vitro. Type of data set: ADME, tissue-based. Put shortly: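 Paraffin brain sections from 12-month-old male control C57BL6 mice were deparaffinized through xylene and graded ethanol, then held in PBS (0.2 M, pH 7.4) for 30 min. They were incubated with the ¹⁸F tracer (370 KBq per 100 μL) for 1 h at room temperature. Sections were washed in 40% EtOH, rinsed with water for 1 min, dried, and exposed to a phosphor plate for 2 h. The same sections were then stained with thioflavin S.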

Data set [11] relates to Lung. Briefly: Drug uptake in ICR mouse lung at 370 kBq/100 ul, iv at 30 mins by gamma-counting analysis. The class given is ADME, organism-based. The following applies: in vivo, 0.5 h. The method in brief:
as §1

Data set [12] has as its system Lung. Put plainly: Drug uptake in ICR mouse lung at 370 kBq/100 ul, iv at 60 mins by gamma-counting analysis. Type of data set: ADME, organism-based. The following applies: in vivo, 1 h. Put shortly: as §1

On to `CNc1ccc(-c2nc3cc(OCC[18F])ccc3o2)cn1`, for which, in data set [1], the remaining at 1 h, 1.85 MBq is more than 95%. Moreover, the Drug uptake in data set [2] is 10.48 % ID/g; in [3] it was 2.34 % ID/g; in data set [4] it was “Not Active”; in [5], 3.95 % ID/g; in [6], 2.8 % ID/g; in data set [7], 2.05 % ID/g. Besides, the Drug uptake in [8] is recorded as 1.11 % ID/g; in [9] it was 1.18 % ID/g; in [10] it was “Not Active”; in [11], 2.29 % ID/g; in data set [12], 2.57 % ID/g.
